Experimental data taken from ChEMBL document CHEMBL3997801, “Design, Palladium-Catalyzed Synthesis, and Biological Investigation of 2-Substituted 3-Aroylquinolin-4(1H)-ones as Inhibitors of the Hedgehog Signaling Pathway” (J Med Chem, 2017).
Calls of active or inactive are those of the source. The calls are words filed in the database; no cut-off is given here.

Experiments:
[1] = biological target: Protein smoothened (Mus musculus) (UniProt P56726); assay: Antagonist activity at Smo in Ptch1+/- mouse medulloblastoma cells assessed as inhibition of Hh signaling pathway by measuring suppression of Gli1 mRNA expression at 10 uM after 24 hrs by qRT-PCR method
Chain of Protein smoothened (Mus musculus) (P56726 whole entry): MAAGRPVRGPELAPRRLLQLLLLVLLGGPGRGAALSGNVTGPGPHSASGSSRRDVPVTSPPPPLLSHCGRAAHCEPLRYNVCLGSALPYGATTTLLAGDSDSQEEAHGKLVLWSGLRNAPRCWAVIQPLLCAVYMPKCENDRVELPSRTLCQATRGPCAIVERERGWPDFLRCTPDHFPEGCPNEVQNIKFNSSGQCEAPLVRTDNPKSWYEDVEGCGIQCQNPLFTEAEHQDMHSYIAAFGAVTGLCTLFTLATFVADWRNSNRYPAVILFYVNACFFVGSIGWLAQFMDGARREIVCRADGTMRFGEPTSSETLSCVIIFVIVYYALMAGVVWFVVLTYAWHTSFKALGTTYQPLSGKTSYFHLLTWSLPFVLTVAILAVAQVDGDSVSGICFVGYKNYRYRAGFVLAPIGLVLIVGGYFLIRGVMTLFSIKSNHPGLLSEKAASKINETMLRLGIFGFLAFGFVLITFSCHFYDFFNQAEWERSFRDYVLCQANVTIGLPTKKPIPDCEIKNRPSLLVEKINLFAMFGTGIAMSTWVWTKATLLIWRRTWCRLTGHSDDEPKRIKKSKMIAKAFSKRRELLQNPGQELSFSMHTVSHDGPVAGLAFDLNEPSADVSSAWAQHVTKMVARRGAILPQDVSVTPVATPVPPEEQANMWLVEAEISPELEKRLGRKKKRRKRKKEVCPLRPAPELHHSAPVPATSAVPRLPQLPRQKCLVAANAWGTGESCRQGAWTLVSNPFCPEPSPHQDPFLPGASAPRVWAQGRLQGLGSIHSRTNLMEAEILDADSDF
How it was run: (§1)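 Freshly isolated Ptch1± mouse MB cells in short-term culture, treated 24 h with compound (10 μM) or DMSO. mRNA measured by qRT-PCR against a calibrator (arbitrary units) and normalized to β2-microglobulin and HPRT. Mean ± SD of three independent experiments.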

[2] = biological target: Protein smoothened (Mus musculus) (UniProt P56726); assay: Antagonist activity at Smo in […]-stimulated mouse granule cell progenitors assessed as inhibition of Hh signaling pathway-dependent cell proliferation by measuring suppression of CycD1 protein expression at 5 uM after 24 hrs by Western blot method
[3] = biological target: Protein smoothened (Mus musculus) (UniProt P56726); assay: Antagonist activity at Smo in […]-stimulated mouse granule cell progenitors assessed as inhibition of Hh signaling pathway-dependent cell proliferation by measuring suppression of N-Myc mRNA expression at 5 uM after 24 hrs by qRT-PCR method
[4] = biological target: Protein smoothened (Mus musculus) (UniProt P56726); assay: Antagonist activity at Smo in Ptch1-/- mouse MEF assessed as inhibition of Hh signaling pathway by measuring suppression of Gli2 mRNA expression at 5 uM after 48 hrs by qRT-PCR method
[5] = biological target: Protein smoothened (Mus musculus) (UniProt P56726); assay: Antagonist activity at Smo in […]-stimulated mouse granule cell progenitors assessed as inhibition of Hh signaling pathway-dependent cell proliferation by measuring suppression of Gli1 protein expression at 5 uM after 24 hrs by Western blot method
[6] = biological target: Protein smoothened (Mus musculus) (UniProt P56726); assay: Antagonist activity at Smo in Ptch1-/- mouse MEF assessed as inhibition of Hh signaling pathway by measuring suppression of CycD2 mRNA expression at 5 uM after 48 hrs by qRT-PCR method
[7] = biological target: Protein smoothened (Mus musculus) (UniProt P56726); assay: Antagonist activity at Smo in […]-stimulated mouse granule cell progenitors assessed as inhibition of Hh signaling pathway-dependent cell proliferation by measuring suppression of Gli2 mRNA expression at 5 uM after 24 hrs by qRT-PCR method
[8] = biological target: Protein smoothened (Mus musculus) (UniProt P56726); assay: Antagonist activity at Smo in mouse ASZ001 cells assessed as inhibition of Hh signaling pathway by measuring suppression of Gli2 mRNA expression at 10 uM after 48 hrs by qRT-PCR method; format: cell-based
How it was run: (§2)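 ASZ001 BCC cells (154CF medium, 2% chelated FBS, 0.05 mM CaCl2), treated 48 h with compound or DMSO. Transcripts quantified by qRT-PCR relative to a calibrator, normalized to β2-microglobulin and HPRT.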

[9] = biological target: Protein smoothened (Mus musculus) (UniProt P56726); assay: Antagonist activity at Smo in mouse ASZ001 cells assessed as inhibition of Hh signaling pathway by measuring suppression of CycD1 mRNA expression at 10 uM after 48 hrs by qRT-PCR method; format: cell-based; how it was run: as §2
[10] = biological target: Protein smoothened (Mus musculus) (UniProt P56726); assay: Antagonist activity at Smo in Ptch1-/- mouse MEF assessed as inhibition of Hh signaling pathway by measuring suppression of Igf2 mRNA expression at 5 uM after 48 hrs by qRT-PCR method
[11] = biological target: Protein smoothened (Mus musculus) (UniProt P56726); assay: Antagonist activity at Smo in mouse ASZ001 cells assessed as inhibition of Hh signaling pathway by measuring suppression of BMP2 mRNA expression at 10 uM after 48 hrs by qRT-PCR method; format: cell-based; how it was run: as §2
[12] = biological target: Protein smoothened (Mus musculus) (UniProt P56726); assay: Antagonist activity at Smo in […]-stimulated mouse granule cell progenitors assessed as inhibition of Hh signaling pathway-dependent cell proliferation by measuring suppression of CycD2 mRNA expression at 5 uM after 24 hrs by qRT-PCR method
[13] = biological target: Protein smoothened (Mus musculus) (UniProt P56726); assay: Antagonist activity at Smo in […]-stimulated mouse granule cell progenitors assessed as inhibition of Hh signaling pathway-dependent cell proliferation by measuring suppression of CycD1 mRNA expression at 5 uM after 24 hrs by qRT-PCR method
[14] = biological target: Protein smoothened (Mus musculus) (UniProt P56726); assay: Antagonist activity at Smo in […]-stimulated mouse granule cell progenitors assessed as inhibition of Hh signaling pathway-dependent cell proliferation by measuring suppression of Gli1 mRNA expression at 5 uM after 24 hrs by qRT-PCR method
[15] = biological target: Protein smoothened (Mus musculus) (UniProt P56726); assay: Antagonist activity at Smo in Ptch1+/- mouse medulloblastoma cells assessed as inhibition of Hh pathway dependent cell growth up to 72 hrs by trypan blue assay
How it was run: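 Primary MB cells freshly isolated from Ptch1± mouse tumours, used in short-term culture to keep Hh sensitivity; compound 10 μM or DMSO control; viable cells counted by trypan blue after 24, 48 and 72 h. Mean ± SD of three independent experiments.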

[16] = biological target: Protein smoothened (Mus musculus) (UniProt P56726); assay: Antagonist activity at Smo in Ptch1-/- mouse MEF assessed as inhibition of Hh signaling pathway by measuring suppression of Gli1 mRNA expression at 5 uM after 48 hrs by qRT-PCR method
[17] = biological target: Protein smoothened (Mus musculus) (UniProt P56726); assay: Antagonist activity at Smo in Ptch1+/- mouse medulloblastoma cells assessed as inhibition of Hh signaling pathway by measuring suppression of Ptch1 mRNA expression at 10 uM after 24 hrs by qRT-PCR method; how it was run: as §1
[18] = biological target: Protein smoothened (Mus musculus) (UniProt P56726); assay: Antagonist activity at Smo in Ptch1+/- mouse medulloblastoma cells assessed as inhibition of Hh signaling pathway by measuring suppression of Gli2 mRNA expression at 10 uM after 24 hrs by qRT-PCR method; how it was run: as §1
[19] = biological target: Protein smoothened (Mus musculus) (UniProt P56726); assay: Antagonist activity at Smo in mouse ASZ001 cells assessed as inhibition of Hh signaling pathway by measuring suppression of CycD2 mRNA expression at 10 uM after 48 hrs by qRT-PCR method; format: cell-based; how it was run: as §2
[20] = biological target: Protein smoothened (Mus musculus) (UniProt P56726); assay: Antagonist activity at Smo in Ptch1-/- mouse MEF assessed as inhibition of Hh signaling pathway by measuring suppression of Ptch1 mRNA expression at 5 uM after 48 hrs by qRT-PCR method
[21] = biological target: Protein smoothened (Mus musculus) (UniProt P56726); assay: Antagonist activity at Smo in mouse ASZ001 cells assessed as inhibition of Hh signaling pathway by measuring suppression of Ptch1 mRNA expression at 10 uM after 48 hrs by qRT-PCR method; format: cell-based; how it was run: as §2
[22] = biological target: Protein smoothened (Mus musculus) (UniProt P56726); assay: Antagonist activity at Smo in mouse ASZ001 cells assessed as inhibition of Hh signaling pathway by measuring suppression of Gli1 mRNA expression at 10 uM after 48 hrs by qRT-PCR method; format: cell-based; how it was run: as §2
[23] = biological target: Protein smoothened (Mus musculus) (UniProt P56726); assay: Antagonist activity at Smo in […]-stimulated mouse granule cell progenitors assessed as inhibition of Hh signaling pathway-dependent cell proliferation by measuring suppression of Ptch1 mRNA expression at 5 uM after 24 hrs by qRT-PCR method
[24] = biological target: Protein smoothened (Mus musculus) (UniProt P56726); assay: Antagonist activity at Smo in mouse ASZ001 cells assessed as inhibition of Hh pathway dependent cell growth up to 72 hrs by trypan blue assay; format: cell-based
How it was run: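 ASZ001 BCC cells grown in 154CF medium with 2% Chelex-chelated FBS and 0.05 mM CaCl2, treated with compound or DMSO control; viable cells counted by trypan blue after 24, 48 and 72 h.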

[25] = biological target: Protein smoothened (Mus musculus) (UniProt P56726); assay: Antagonist activity at Smo in Ptch1+/- mouse medulloblastoma cells assessed as inhibition of Hh signaling pathway by measuring suppression of CycD1 mRNA expression at 10 uM after 24 hrs by qRT-PCR method; how it was run: as §1
[26] = biological target: Protein smoothened (Mus musculus) (UniProt P56726); assay: Antagonist activity at Smo in Ptch1+/- mouse medulloblastoma cells assessed as inhibition of Hh signaling pathway by measuring suppression of CycD2 mRNA expression at 10 uM after 24 hrs by qRT-PCR method; how it was run: as §1
[27] = (§3) Inhibition of Bodipy-cyclopamine binding to mouse FLAG-tagged Smo D477G mutant expressed in HEK293 cells after 3 hrs by Hoechst staining based fluorescence assay; format: cell-based
How it was run: (§4)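 Cells transiently transfected with mouse Flag-tagged Smo WT or D477G were washed in PBS/0.5% FBS, fixed 10 min in 4% paraformaldehyde and permeabilized with 0.2% Triton X-100. They were then incubated 3 h at 37 °C with Bodipy-cyclopamine 5 nM plus compound, with Hoechst nuclear stain. Green signal was scored in 3–4 fields per coverslip (20×) as % of binding with BC alone.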

Mus musculus = organism: Mus musculus; assay: as §3; format: cell-based; how it was run: as §4
Protein smoothened = Protein smoothened (Mus musculus, UniProt P56726); assay: Inhibition of Bodipy-cyclopamine binding to mouse FLAG-tagged Smo expressed in HEK293 cells after 3 hrs by Hoechst staining based fluorescence assay; format: cell-based; how it was run: as §4
Chain of Protein smoothened (P56726 whole entry): as above

[28] = biological target: Protein smoothened (Mus musculus) (UniProt P56726); assay: Antagonist activity at Smo in […]-stimulated mouse granule cell progenitors assessed as inhibition of Hh signaling pathway-dependent cell proliferation by measuring suppression of NMyc protein expression at 5 uM after 24 hrs by Western blot method
[29] = biological target: Protein smoothened (Mus musculus) (UniProt P56726); assay: Antagonist activity at Smo in Ptch1-/- mouse MEF assessed as inhibition of Hh signaling pathway by measuring suppression of CycD1 mRNA expression at 5 uM after 48 hrs by qRT-PCR method
[30] = biological target: Protein smoothened (Mus musculus) (UniProt P56726); assay: Antagonist activity at Smo in Ptch1-/- mouse MEF assessed as inhibition of Hh signaling pathway by measuring suppression of HIP1 mRNA expression at 5 uM after 48 hrs by qRT-PCR method

SMILES | inhibition [1] | inhibition [2] | inhibition [3] | inhibition [4] | inhibition [5] | inhibition [6] | inhibition [7] | inhibition [8] | inhibition [9] | inhibition [10] | inhibition [11] | inhibition [12] | inhibition [13] | inhibition [14] | growth inhibition (GI) [15] | inhibition [16] | inhibition [17] | inhibition [18] | inhibition [19] | inhibition [20] | further results
COc1cccc(C(=O)c2c(-c3ccccc3)[nH]c3ccccc3c2=O)c1 | Active | Active | Active | Active | Active | Active | Active | Active | Active | Active | Active | Active | Active | Active | Dose-dependent effect | Active | Active | Active | Active | Active | inhibition [21]: Active; inhibition [22]: Active; inhibition [23]: Active; growth inhibition (GI) [24]: Dose-dependent effect; inhibition [25]: Active; inhibition [26]: Active; IC50 [27]: 12.4 µM; inhibition (Mus musculus): Dose-dependent effect; IC50 (Protein smoothened): 13.8 µM; inhibition [28]: Active; inhibition [29]: Active; inhibition [30]: Active
O=C(c1ccccc1)c1c(-c2ccccc2)[nH]c2ccc(Br)cc2c1=O | Active | Active | Active | Active | Active | Active | Active | Active | Active | Active | Active | Active | Active | Active | Dose-dependent effect | Active | Active | Active | Active | Active | inhibition [21]: Active; inhibition [22]: Active; inhibition [23]: Active; growth inhibition (GI) [24]: Dose-dependent effect; inhibition [25]: Active; inhibition [26]: Active; IC50 [27]: 29.4 µM; inhibition (Mus musculus): Dose-dependent effect; IC50 (Protein smoothened): 24 µM; inhibition [28]: Active; inhibition [29]: Active; inhibition [30]: Active
